We go through seven compounds from ChEMBL document CHEMBL1926683, “Synthesis and anticancer activity of 4β-alkylamidochalcone and 4β-cinnamido linked podophyllotoxins as apoptotic inducing agents” (Eur J Med Chem, 2012).

In general, IC50 refers to the concentration that inhibits the measured activity by half. Read a high IC50 as weaker potency.

The source made the active and inactive calls. The calls are words filed in the database; no cut-off is given here.

For assay [1], the system named is A549. The assay is described as follows: Induction of apoptosis in human A549 cells assessed as cytoplasmic condensation at 5 uM after 24 hrs by Hoechst staining-based fluorescent microscopic analysis. It counts as functional, cell-based. The method in brief:
(§1)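 A-549 cells (10,000) were grown on 18-mm coverslips for 24 h, given fresh medium, then treated 24 h. Vehicle control was 0.001% DMSO. Hoechst 33258 was added to medium at […]. Apoptotic cells were quantified manually by field counts scoring cytoplasmic condensation, apoptotic bodies, nuclear fragmentation and relative fluorescence.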

In assay [2] the test system is HT-29. The assay is described as follows: Anticancer activity against human HT-29 cells after 48 hrs by MTT assay. It counts as functional, cell-based. The note with it: HT-29, 48 h. The method in brief: (§2)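 MTT assay. Cells seeded at 1 × 10⁴/well in DMEM with 10% FBS and held 24 h at 37 °C in CO₂. Compounds were diluted in culture medium and added alongside vehicle controls, then incubated 48 h. MTT (5 mg/ml stock) was added for 4 h. Supernatant was removed, formazan dissolved in DMSO, and absorbance read at 540 nm.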
Background: Tetrazolium dyes change colour on reduction, which living cells bring about.

Assay [3] has as its system A549. The assay is described as follows: Induction of apoptosis in human A549 cells assessed as presence of apoptotic bodies at 5 uM after 24 hrs by Hoechst staining-based fluorescent microscopic analysis. It counts as functional, cell-based. The method in brief: as §1
Assay [4] has as its system ACHN. As to the kind of experiment: Anticancer activity against human ACHN cells after 48 hrs by MTT assay. It counts as functional, cell-based. The method in brief: as §2
The test system of assay [5] is A549. As to the kind of experiment: Induction of apoptosis in human A549 cells assessed as cytoplasmic condensation at 2 uM after 24 hrs by Hoechst staining-based fluorescent microscopic analysis. It counts as functional, cell-based. The method in brief: as §1
Assay [6] relates to A549. The assay is described as follows: Cell cycle arrest in human A549 cells assessed as accumulation at G2/M phase at 1 uM after by propidium iodide staining-based fluorescence analysis (reference value: 9.27%). It counts as functional.
Assay [7] concerns MCF7. The assay is described as follows: Anticancer activity against human MCF7 cells after 48 hrs by MTT assay. It counts as functional, cell-based. The following applies: MCF7, 48 h. The method in brief: as §2
Assay [8] has as its system A549. The assay is described as follows: Induction of apoptosis in human A549 cells assessed as nuclear fragmentation at 2 uM after 24 hrs by Hoechst staining-based fluorescent microscopic analysis. The assay is classed as functional, cell-based. The method in brief: as §1
Assay [9] has as its system A-375. The assay is described as follows: Anticancer activity against human A375 cells after 48 hrs by MTT assay. The assay is classed as functional, cell-based. The following applies: A-375, 48 h. The method in brief:
as §2

Assay [10] has as its system A549. The assay is described as follows: Cell cycle arrest in human A549 cells assessed as accumulation at S phase at 1 uM after by propidium iodide staining-based fluorescence analysis (reference value: 2.74%). It counts as functional.
For assay [11], the system named is A549. As to the kind of experiment: Induction of apoptosis in human A549 cells assessed as presence of apoptotic bodies at 2 uM after 24 hrs by Hoechst staining-based fluorescent microscopic analysis. The assay is classed as functional, cell-based. The method in brief: as §1
The subject of assay [12] is A549. As to the kind of experiment: Induction of apoptosis in human A549 cells assessed as nuclear fragmentation at 5 uM after 24 hrs by Hoechst staining-based fluorescent microscopic analysis. It counts as functional, cell-based. The method in brief:
as §1

The test system of assay [13] is A549. The assay is described as follows: Cell cycle arrest in human A549 cells assessed as accumulation at subG1 phase at 1 uM after by propidium iodide staining-based fluorescence analysis (reference value: 2.74%). It counts as functional.
Assay [14] has as its system A549. The assay is described as follows: Induction of apoptosis in human A549 cells assessed as caspase 3 activation using Ac-DEVD as substrate at 2 uM after 48 hrs by fluorometric analysis relative to control. The assay is classed as functional. The method in brief: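 A-549 cells were seeded at 2.5 × 10⁵/well and treated. Cells were scraped into PBS, pelleted, lysed on ice 20–30 min, and cleared at 13,200 rpm. Lysate was mixed with 2X assay buffer and Ac-DEVD-AFC substrate and reacted 1 h. AFC fluorescence (ex 400, em 505 nm) was read every 5 min, expressed as fold over control. Mean of two experiments in triplicate.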

The subject of assay [15] is A549. The assay is described as follows: Cell cycle arrest in human A549 cells assessed as accumulation at G0/G1 phase at 1 uM after by propidium iodide staining-based fluorescence analysis (reference value: 83.43%). It counts as functional.
In assay [16] the test system is A549. The assay is described as follows: Induction of apoptosis in human A549 cells assessed as induction of DNA fragmentation at 5 uM after 48 hrs by agarose gel electrophoresis. The assay is classed as functional, cell-based. The method in brief: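 A-549 cells (1 × 10⁶, six-well plates) were treated 48 h after 24 h attachment. Cells were pelleted, PBS-washed and lysed. Supernatant was treated with 10% SDS and RNase-A for 2 h at 56 °C, then proteinase K for 2 h at 37 °C. DNA was precipitated with ammonium acetate and ice-cold ethanol at −80 °C, pelleted, washed with 80% ethanol, and run for ladder pattern against a 50 bp marker.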

For assay [17], the system named is A549. As to the kind of experiment: Anticancer activity against human A549 cells after 48 hrs by MTT assay. The assay is classed as functional, cell-based. The note with it: A549, 48 h. The method in brief:
as §2

Assay [18] has as its system A549. The assay is described as follows: Cell cycle arrest in human A549 cells assessed as accumulation at S phase at 5 uM after by propidium iodide staining-based fluorescence analysis (reference value: 2.74%). The assay is classed as functional.
The subject of assay [19] is A549. As to the kind of experiment: Cell cycle arrest in human A549 cells assessed as accumulation at G2/M phase at 5 uM after by propidium iodide staining-based fluorescence analysis (reference value: 9.27%). The assay is classed as functional.
The test system of assay [20] is A549. The assay is described as follows: Cell cycle arrest in human A549 cells assessed as accumulation at G0/G1 phase at 5 uM after by propidium iodide staining-based fluorescence analysis (reference value: 83.43%). It counts as functional.
Assay [21] concerns A549. As to the kind of experiment: Cell cycle arrest in human A549 cells assessed as accumulation at subG1 phase at 5 uM after by propidium iodide staining-based fluorescence analysis (reference value: 2.74%). It counts as functional.

For `COc1cc([C@@H]2c3cc4c(cc3[C@@H](O[C@@H]3O[C@@H]5CO[C@@H](C)O[C@H]5[C@H](O)[C@H]3O)[C@H]3COC(=O)[C@H]23)OCO4)cc(OC)c1O` [ETOPOSIDE], the result in assay [1], in [3], in [5], in assay [8], in assay [11] and in assay [12] was Active. For the same compound, in assay [16], the result was Active. The IC50 in [2] stood at 1.81 µM; in assay [4], 7.61 µM; in [7], 0.68 µM; in assay [9], 1.39 µM; in [17], 2.34 µM. In addition, the Activity in assay [6] came to 19.21%; in assay [10] it was 7.23%; in [13], 2.89%; in [15], 69.82%. For the same compound, in assay [14], the “fold change (FC)” value is 6.
In the case of `COc1cc([C@@H]2c3cc4c(cc3[C@@H](NC(=O)/C=C/c3ccccc3)[C@H]3COC(=O)[C@H]23)OCO4)cc(OC)c1OC`, the result in assay [1], in assay [3], in [5], in [8], in assay [11] and in assay [12] was Active. In addition, the outcome in assay [16] was Active. For the same compound, the Activity in assay [18] amounted to 8.64%; in assay [19], 67.78%; in assay [6], 61.89%; in assay [20] it was 18.65%; in assay [10], 9.5%; in assay [13], 3.29%. The Activity amounted to 23.39% in assay [15] and 2.62% in assay [21]. The IC50 in [2] is 2.36 µM; in assay [4], 3.91 µM; in [7], 19.7 µM; in assay [9] it was 13.4 µM; in [17], 2.7 µM. Further, in assay [14], the “fold change (FC)” value is reported as 4.
Consider `COc1ccc(C(=O)/C=C/c2ccc(OCCCCCC(=O)N[C@@H]3c4cc5c(cc4[C@@H](c4cc(OC)c(OC)c(OC)c4)[C@H]4C(=O)OC[C@@H]43)OCO5)c(OC)c2)cc1`, for which the IC50 in assay [2] came out at 16 µM; in assay [4] it was 10 µM; in [7], 12 µM; in [9], 13 µM; in assay [17], 19 µM.
Taken in the same sequence, the figures for `COc1cc([C@@H]2c3cc4c(cc3[C@@H](NC(=O)/C=C/c3ccc(F)cc3)[C@H]3COC(=O)[C@H]23)OCO4)cc(OC)c1OC` were 7.1 µM, 18.6 µM, 14.6 µM, 9.5 µM and 6.8 µM.
For the compound `COc1cc(C(=O)/C=C/c2cccc(OCC(=O)N[C@@H]3c4cc5c(cc4[C@@H](c4cc(OC)c(OC)c(OC)c4)[C@H]4C(=O)OC[C@@H]43)OCO5)c2)cc(OC)c1OC`, the IC50 came to 15.6 µM in assay [2]; 9.1 µM in assay [4]; 24.4 µM in assay [7]; 18.2 µM in assay [9]; 16.8 µM in assay [17].
Regarding `COc1cc([C@@H]2c3cc4c(cc3[C@@H](NC(=O)/C=C/c3ccc(C(F)(F)F)cc3)[C@H]3COC(=O)[C@H]23)OCO4)cc(OC)c1OC`, the result in assay [1], in assay [3], in [5], in assay [8], in assay [11] and in assay [12] was Active. The result in [16] was Active. Further, the Activity in assay [18] was 10.16%; in assay [19], 43.39%; in assay [6], 38.11%; in assay [20], 39.84%; in [10], 9.54%; in assay [13] it was 4.51%. Moreover, the Activity in assay [15] worked out at 45.23%; in [21] it was 4.43%. For the same compound, the IC50 was found to be 0.37 µM in [2]; 2.18 µM in assay [4]; 19.2 µM in assay [7]; 18 µM in assay [9]; 2.1 µM in [17]. For the same compound, the “fold change (FC)” value in assay [14] is 4.
In the case of `COc1cc(/C=C/C(=O)c2c(C)nc3ccccc3c2-c2ccccc2)ccc1OCCCCCC(=O)N[C@@H]1c2cc3c(cc2[C@@H](c2cc(OC)c(OC)c(OC)c2)[C@H]2C(=O)OC[C@@H]21)OCO3`, the IC50 came out at 8.9 µM in assay [2]; 9.46 µM in assay [4]; 2.2 µM in [7]; 6.8 µM in [9]; 7.7 µM in assay [17].
